Runt-SMMHC FRET = inhibitors of human RUNX1 Runt domain binding to CBFb-SMMHC | Cerulean-Runt/Venus-CBFb-SMMHC FRET ratio 530/480, 1 h | inhibition, % at 20 µM | Q01196+Q13951 | 220,000 tested, 0.74% active;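 active = mean inhibition across duplicate retests at 20 µM reaching about 50%, limit read from the data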;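 also: inhibitors lower the FRET ratio by blocking Runt binding to CBFb-SMMHC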
Target sequence (Q01196 whole entry, looked up, the tested form may be a part): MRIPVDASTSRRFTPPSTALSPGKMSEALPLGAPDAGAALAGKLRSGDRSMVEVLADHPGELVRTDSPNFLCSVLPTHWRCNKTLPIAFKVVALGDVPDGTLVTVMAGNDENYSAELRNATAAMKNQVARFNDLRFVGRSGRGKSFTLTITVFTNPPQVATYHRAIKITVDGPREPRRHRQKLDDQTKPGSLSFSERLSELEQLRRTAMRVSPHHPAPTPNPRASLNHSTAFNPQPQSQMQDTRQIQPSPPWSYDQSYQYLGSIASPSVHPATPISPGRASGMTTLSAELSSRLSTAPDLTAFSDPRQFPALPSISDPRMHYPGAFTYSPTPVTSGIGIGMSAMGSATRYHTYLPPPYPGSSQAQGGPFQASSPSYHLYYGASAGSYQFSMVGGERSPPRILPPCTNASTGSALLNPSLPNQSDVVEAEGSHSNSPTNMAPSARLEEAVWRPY
Target sequence (Q13951 whole entry, looked up, the tested form may be a part): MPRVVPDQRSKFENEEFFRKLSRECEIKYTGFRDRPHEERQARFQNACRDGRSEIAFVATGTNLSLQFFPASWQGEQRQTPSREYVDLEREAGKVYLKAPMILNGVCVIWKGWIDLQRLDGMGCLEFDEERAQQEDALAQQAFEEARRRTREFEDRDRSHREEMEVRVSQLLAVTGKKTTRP
proKLK7 act = proKLK7 (human) activation, primary screen | AID 652039 | purified proKLK7, EDANS-DABCYL substrate fluorescence; 100% is mature enzyme control, 0% vehicle | P49862 | activation, % at 7 µM | 370,000 tested, 0.9% active;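 active = activation above the mean of all tested compounds plus 3 SD, computed per campaign excluding outliers beyond control limits, cut at about 13% in these data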
RanGTP-Imp inh = disruptors of Ran-importin-beta complex formation – biochemical, FRET, CFP-Ran, YFP-importin-beta, homogeneous, primary screen; cell-free CFP-Ran/YFP-importin-beta FRET ratio; inhibition, % (concentration not given with the values); 300,000 tested, 1.1% active; AID 2216;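 active = more than half of the replicate wells show a fall in the fluorescence ratio signal beyond about 16%, limit read from the data, passing the limit was not always enough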
MEX-5 binding = C. elegans MEX-5 TCR-2 RNA binding activity. MEX-5/FITC-TCR2 RNA binding, fluorescence polarization; stronger effect = lower value. activity score (negative = inhibition of binding), % at 10 µM. AID 1832. 300,000 tested, 0.38% active. Q9XUB2;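 active = inhibition past about -25% in most replicates, and total fluorescence under double the plate's negative control median, limit read from the data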
Runt-CBFb FRET = blocks binding of human RUNX1 Runt domain to CBFb. Cerulean-Runt/Venus-CBFb FRET ratio 530/480, 1 h. inhibition, % at 20 µM. 220,000 tested, 0.46% active. AID 1496;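 active = inhibition over about 50% at 20 µM in the single-dose screen, limit read from the data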
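Assay system: Cerulean-tagged RUNX1 Runt domain (FRET donor) fusion protein / Amount: 100 nM each of Venus-CBFb and Cerulean-Runt domain / Medium: Tris buffer pH 7.5 with salts and BSA / Also added: Venus-CBFb 100 nM / Schedule: 1 h complex formation plus 1 h compound treatment, room temperature / Signal: FRET fluorescence / Read-out: loss of energy transfer signal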
KLK7 act conf = confirmation of human kallikrein-7 zymogen activators. shares compounds with proKLK7 act. purified proKLK7, EDANS-DABCYL substrate fluorescence; scaled: vehicle 0, mature enzyme 100. activation, % at 7 µM. 3,200 tested, 68% active. AID 686949;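 active = activation, as change over the incubation, above the mean of all tested compounds plus 3 SD, cut at about 13% in these data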
EDANS-DABCYL int = fluorescence interference counter-screen for KLK7 activators. 3,200 tested, 80% active. EDANS-DABCYL substrate fluorescence interference, no enzyme, 4 h; solvent 0%, active enzyme control 100%. shares compounds with proKLK7 act. AID 686952. activation, % at 7 µM;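 active = activation above the all-compound mean plus 3 SD, ignoring values outside control-based bounds, cut at about 4.8% in these data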;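 also: value is the 4 h activation minus the activation read at time zero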
Large screens that a line does not name were inactive (follow-up assays come after a bar, where shown). An excerpt weighted towards active compounds, which were near 2.1% of everything screened.

COc1ccc2c(c1O)-c1ccccc1CCN(C)C2	none
CCOC(=O)c1c(NC(=O)COC(=O)c2nccnc2N)sc(C(=O)N(C)C)c1C	proKLK7 act 43 (no result: Runt-SMMHC FRET, RanGTP-Imp inh, Runt-CBFb FRET) | KLK7 act conf 42 | EDANS-DABCYL int 46
COc1ccccc1N1CCN(C(=O)c2cc3c(s2)-c2ccccc2OC3)CC1	none (no result: Runt-SMMHC FRET, Runt-CBFb FRET)
O=Cc1ccc(F)c([B-](F)(F)F)c1	none (no result: Runt-SMMHC FRET, RanGTP-Imp inh, MEX-5 binding, Runt-CBFb FRET)
COc1ccc(/C=N/NC(=O)c2nnn(-c3nonc3N)c2-c2cccs2)c(OC)c1	proKLK7 act 68 (no result: Runt-SMMHC FRET, Runt-CBFb FRET) | KLK7 act conf inactive | EDANS-DABCYL int inactive
CC1=CC(c2ccccc2)n2nc(N3C(=O)CCC3=O)nc2N1 (centres undefined)	proKLK7 act 76 | KLK7 act conf 112 | EDANS-DABCYL int 142
CCCOc1ccc(-c2nn(-c3ccccc3)cc2/C=C2\SC(=S)N(C3CCS(=O)(=O)C3)C2=O)cc1 (centres undefined)	none
CCCCN(C)CCNC(=O)c1cc2cc3ccc(OC)cc3nc2o1	proKLK7 act 100 (no result: Runt-SMMHC FRET, Runt-CBFb FRET) | KLK7 act conf 54 | EDANS-DABCYL int 77
CN1C(=O)C2(NC(=O)c3ccccc3N2C)c2ccccc21 (centres undefined)	none
COc1ccccc1-c1c(C)oc2c(CN3CCN(C)CC3)c(O)ccc2c1=O	proKLK7 act 62 | KLK7 act conf 60 | EDANS-DABCYL int 74
Nc1c2c(nc3ccccc13)N(c1ccccc1)CC2	proKLK7 act 70 | KLK7 act conf 20 | EDANS-DABCYL int 21
COCCn1nnnc1CN(Cc1cc2cc(OC)c(OC)cc2[nH]c1=O)C1CCCC1	proKLK7 act 18 | KLK7 act conf inactive | EDANS-DABCYL int inactive
COC(=O)C1CN(C2CC2)CCS(=O)(=O)N1Cc1cn(Cc2ccc(C)cc2)nn1 (centres undefined)	none (no result: Runt-SMMHC FRET, RanGTP-Imp inh, MEX-5 binding, Runt-CBFb FRET)
COc1cccc2cc(-c3nnc(-c4ccccc4)o3)c(=O)oc12	RanGTP-Imp inh inconclusive (no result: Runt-SMMHC FRET, Runt-CBFb FRET)
O=C(NCC1CCCO1)c1coc2nc3ccccc3nc12 (centres undefined)	proKLK7 act 80 | KLK7 act conf 308 | EDANS-DABCYL int 293
CC(C)Sc1nc2c(c(=O)[nH]1)C(c1cccs1)C1=C(CC(C)(C)CC1=O)N2 (centres undefined)	none
N=c1c(C(=O)NCC2CCCO2)cc2c(=O)n3ccccc3nc2n1Cc1cccnc1 (centres undefined)	Runt-SMMHC FRET 57.4, proKLK7 act 134.0, RanGTP-Imp inh 182.1, MEX-5 binding -44.4 | KLK7 act conf 34.7 | EDANS-DABCYL int 32.9
Cc1cccc2c1-c1sc(C(=O)NCCCN3CCC(C)CC3)cc1CO2	proKLK7 act 49 (no result: Runt-SMMHC FRET, Runt-CBFb FRET) | KLK7 act conf 64 | EDANS-DABCYL int 65
CCOc1ccccc1/C=C/c1nc2ccccc2[nH]c1=O	proKLK7 act 13, RanGTP-Imp inh 71 (no result: Runt-SMMHC FRET, Runt-CBFb FRET) | KLK7 act conf inactive | EDANS-DABCYL int inactive
COC(=O)c1ccc(NS(=O)(=O)c2cc3c4c(c2)CCC(=O)N4CCC3)cc1	none (no result: Runt-SMMHC FRET, Runt-CBFb FRET)
O=C1C(C2=NC(c3ccccn3)C3C(=O)N(c4ccccc4)C(=O)C23)=C(O)c2ccccc21 (centres undefined)	proKLK7 act 24 | KLK7 act conf inactive | EDANS-DABCYL int inactive
COc1ccc(C(=O)N2CCCC(C(=O)N3CCN(c4ccccc4)CC3)C2)cc1 (centres undefined)	none
O=C(NNc1c2ccccc2nc2ccccc12)c1ccccc1O	none (no result: RanGTP-Imp inh)
CCCCN(C)c1c(C)nc2ccc(C(=O)NCc3ccc(OC)cc3)cn12	none (no result: Runt-SMMHC FRET, RanGTP-Imp inh, MEX-5 binding, Runt-CBFb FRET)
COc1ccc2cc3cc(C(=O)NCc4cccnc4)oc3nc2c1	proKLK7 act 45 | KLK7 act conf 54 | EDANS-DABCYL int 53
CCOC(=O)CNc1c(-c2ccc(F)cc2)nc2cnccn12	proKLK7 act 65 | KLK7 act conf 63 | EDANS-DABCYL int 65
Cn1c(-c2ccc([N+](=O)[O-])cc2)nc2ccccc21	none
O=C(COc1ccc2c(c1)OCO2)Nc1nccs1	none (no result: Runt-SMMHC FRET, Runt-CBFb FRET)
